PLK1 inh – PLK1 (human) kinase inhibition | inhibition, % at 10 µM | 97,000 compounds, 0.53% hits | recombinant PLK1 kinase, TR-FRET peptide phosphorylation | AID 619 | P53350;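 active means inhibition of 50% or more in the single-concentration screen; inactive means inhibition below 50%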;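 further: 0% = DMSO max control and 100% = H-89 dihydrochloride min control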
PLK1 PBD inh – inhibitors of human Plk1 polo box domain binding; P53350; Plk1 PBD phosphopeptide binding, fluorescence polarization; inhibition, %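 (tested at about 20 µM)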; 97,000 compounds, 0.13% hits; in the data active means inhibition above about 34%, passing the limit was not always enough
FAK inh – inhibitors of human focal adhesion kinase; 97,000 compounds, 0.84% hits; inhibition, %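 (tested at 7 µM)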; biochemical FAK kinase activity assay; AID 727; in the data active means inhibition above about 19%;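 further: 0% = DMSO and 100% = reference compound high control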
HIV Rev-RRE inh – inhibitors of HIV-1 Rev-RRE RNA interaction. 97,000 compounds, 0.79% hits. Rev peptide-RRE RNA binding, FRET. inhibition, % at 8 µM. P05866;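 active means inhibition above the screen-wide mean plus 3 SD, cut at about 35% in these data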;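 further: 0% = median DMSO wells and 100% = median Neomycin B control wells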
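Assay system: Labelled RRE RNA duplex and labelled Rev peptide | Times: 5 min preincubation and 15 min binding, 25 °C | Detection: FRET, ex 480 nm, em 540 and 671 nm | Evaluation: % inhibition of FRET ratio versus controls | Benchmarks: DMSO wells as 0% and neomycin B wells as 100% inhibition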
Cav32 inh – human Cav3.2 channel inhibition, primary screen | B-score at 10 µM | Cav3.2-expressing cells, Fluo-4 calcium fluorescence FDSS; active compounds read low | 100,000 compounds, 4% hits | O95180;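 active means single-dose well whose peak fluorescence ratio is a statistical outlier from its plate by either plate-standardised score or position-corrected B-score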
PTK2B oligo ant – antagonists of human Pyk2 oligomerization; Q14289; Q293 cells, Pyk2 FERM NanoBiT luminescence; active compounds read low; z-score (the deposit names both 25 µM and 10 µM); 99,000 compounds, 0.83% hits;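 active means Z-score of -3 or lower, scaled per plate to the spread of control and sample wells; inactive means z-score above -3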;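 further: negative z-score means lost luminescence so less FERM oligomerization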
* marks the source's active call; other numbers are inactive results; [ ] = dose if it differs, or a comment. In the library only some 5.8% were active in any assay of this set; here they are far more common.

How did COc1ccccc1C(=O)Nc1nnc(-c2ccc(Cl)cc2)o1 do in these assays?
Cav32 inh: -2.1

What do the screens show for `CN(C)CC/C=C1/c2ccccc2Sc2c(O)cc(Cl)cc21`?
PLK1 inh: -10; PLK1 PBD inh: 15; FAK inh: 40*; HIV Rev-RRE inh: 0; Cav32 inh: -0.024; PTK2B oligo ant: -0.73

Results for O=C1OCc2cccc3cccc1c23 ?
PLK1 inh: -6; PLK1 PBD inh: 9; FAK inh: 0; HIV Rev-RRE inh: 11; Cav32 inh: 0.27; PTK2B oligo ant: 0.23

Results for COc1ccc(-c2nnc(NC(=O)c3cc(Cl)ccc3Cl)o2)cc1 ?
PLK1 inh: -3; PLK1 PBD inh: -8; FAK inh: -8; HIV Rev-RRE inh: 0; Cav32 inh: -5.2*

How did O=C(N/N=C/c1ccc(Cl)cc1)Nc1ccccc1 do in these assays?
PLK1 inh: -3; PLK1 PBD inh: 0; FAK inh: -2; HIV Rev-RRE inh: 9; Cav32 inh: -6.5*; PTK2B oligo ant: 0.6

How did COC(=O)c1ccc2c(c1)C(C)(C)C(/C=C/c1ccc(O)cc1)=[N+]2C do in these assays?
PLK1 inh: -13; PLK1 PBD inh: -4; FAK inh: 0; HIV Rev-RRE inh: 79*[fluorescence artefact?]; Cav32 inh: -4.4; PTK2B oligo ant: -0.31

Results for O=C(O)CCCC(=O)NCCCCc1ccccc1 ?
PLK1 inh: 1; PLK1 PBD inh: 16; FAK inh: -2; HIV Rev-RRE inh: 5; Cav32 inh: -1.8; PTK2B oligo ant: 0.7

How did O=C(c1ccccc1Nc1ccc(SC(F)F)cc1)N1CCCCCC1 do in these assays?
PLK1 inh: -4; PLK1 PBD inh: 15; FAK inh: 6; HIV Rev-RRE inh: 12; Cav32 inh: -6.8*; PTK2B oligo ant: 0.25

Results for COc1ccc(N(C(=O)Cn2nnc3ccccc32)C2(C(=O)NC3CCCC3)CCCCC2)cc1 ?
PLK1 inh: -8; PLK1 PBD inh: -5; FAK inh: -6; HIV Rev-RRE inh: 0; Cav32 inh: -1.5; PTK2B oligo ant: -0.41

How did Cn1c(NCc2ccco2)nc2c1c(=O)n(Cc1ccc(Cl)c(Cl)c1)c(=O)n2C do in these assays?
PLK1 inh: -11; PLK1 PBD inh: 2; FAK inh: 7; HIV Rev-RRE inh: 6; PTK2B oligo ant: -1.2

Results for COc1ccc(-n2c(SCC(=O)Nc3nc(C)cs3)nnc2-c2ccoc2C)cc1 ?
PLK1 inh: -4; PLK1 PBD inh: 7; FAK inh: 0; HIV Rev-RRE inh: 11; Cav32 inh: -6.5*; PTK2B oligo ant: -1.1

Results for CCOC(=O)c1ccc(NCn2c(=O)oc3ccccc32)cc1 ?
PLK1 inh: -8; PLK1 PBD inh: 5; FAK inh: -4; HIV Rev-RRE inh: 55*; Cav32 inh: -0.49; PTK2B oligo ant: 1.9

What do the screens show for `COc1ccccc1OCc1ccc(C(=O)NCC2CCCO2)o1` (stereo unspecified)?
PLK1 inh: 7; PLK1 PBD inh: 19; FAK inh: 0; HIV Rev-RRE inh: -2; Cav32 inh: 0.26; PTK2B oligo ant: -0.77

Results for Cc1ccc(NC(=S)NCCC(c2ccccc2)c2ccccc2)c(C)c1 ?
PLK1 inh: -14; PLK1 PBD inh: 2; FAK inh: -1; HIV Rev-RRE inh: 6; Cav32 inh: -3.2; PTK2B oligo ant: -1.3

How did Cc1ccc(S(=O)(=O)NC(=O)c2ccc(Br)o2)cc1 do in these assays?
Cav32 inh: 0.25

How did CCN(CC)c1ccc(-n2cc3c(=O)n(C)c(=O)n(C)c3c2)cc1 do in these assays?
Cav32 inh: -0.42; PTK2B oligo ant: -0.15

How did CC1(C)Oc2ccc(C(=O)NC3CCCC3)cc2N(CC(=O)NC2CCCCC2)C1=O do in these assays?
PLK1 inh: -8; PLK1 PBD inh: 1; FAK inh: 4; HIV Rev-RRE inh: -5; Cav32 inh: 1; PTK2B oligo ant: -0.93

What do the screens show for `Cn1c(CNc2cccc(Cl)c2)nnc1SCC(=O)OC1CCCCC1`?
PLK1 inh: -6; PLK1 PBD inh: 18; FAK inh: 4; HIV Rev-RRE inh: 11; Cav32 inh: -8.5*; PTK2B oligo ant: 0.19

How did COc1ccc(OCC(=O)Nc2cccc(-c3nc4ccccc4o3)c2)cc1 do in these assays?
PLK1 inh: -14; PLK1 PBD inh: -5; FAK inh: -1; HIV Rev-RRE inh: -4; Cav32 inh: 0.29; PTK2B oligo ant: -1.3

What do the screens show for `CCCCC1(Cc2ccc(OC)c([N+](=O)[O-])c2)C(=O)N(c2ccccc2)N(c2ccccc2)C1=O`?
PLK1 inh: -5; PLK1 PBD inh: 4; FAK inh: -3; HIV Rev-RRE inh: 9; Cav32 inh: -3.6*; PTK2B oligo ant: 0.36

Results for Clc1ccc(Cn2ncc3c(N4CCOCC4)ncnc32)cc1 ?
PLK1 inh: -10; PLK1 PBD inh: 19; FAK inh: -1; HIV Rev-RRE inh: -2; PTK2B oligo ant: 0.08

What do the screens show for `CC(C)N(C(=O)CSc1nnc(-c2cc3ccccc3cc2O)n1Cc1ccco1)C(C)C`?
PLK1 inh: -5; PLK1 PBD inh: -11; FAK inh: 0; HIV Rev-RRE inh: -4; Cav32 inh: -6.6*; PTK2B oligo ant: 0.17

What do the screens show for `Cc1ccc(CNC(=O)CN(C)S(=O)(=O)c2cccc3cccnc23)cc1`?
PLK1 inh: -16; PLK1 PBD inh: 0; FAK inh: 2; HIV Rev-RRE inh: 0; Cav32 inh: -0.06

How did NC(=O)SCC(=O)Nc1cccc(Cl)c1 do in these assays?
PLK1 inh: -7; PLK1 PBD inh: -6; FAK inh: 1; HIV Rev-RRE inh: 3; Cav32 inh: -5.4*; PTK2B oligo ant: -0.26

What do the screens show for `Cc1nc2nc(-c3ccc(Cl)cc3)cn2nc1C`?
PLK1 inh: -11; PLK1 PBD inh: -1; FAK inh: 1; HIV Rev-RRE inh: 12; PTK2B oligo ant: 0.8

What do the screens show for `CC(=O)OCc1c(C(F)(F)F)nn(C)c1Oc1cccc(C(F)(F)F)c1`?
PLK1 inh: -8; PLK1 PBD inh: -16; FAK inh: -4; HIV Rev-RRE inh: 6; Cav32 inh: -4.2*; PTK2B oligo ant: 0.23

How did Cc1cc(=O)oc(C)c1C(=O)NCCN1CCOCC1 do in these assays?
PLK1 inh: -20; PLK1 PBD inh: -10; FAK inh: -2; HIV Rev-RRE inh: 6; Cav32 inh: -0.1; PTK2B oligo ant: 0.13

How did Cc1[nH]c2ccccc2c1/C=C/c1cc[n+](C)cc1 do in these assays?
PLK1 inh: -69; PLK1 PBD inh: -87; FAK inh: 2; HIV Rev-RRE inh: 138*[fluorescence artefact?]; PTK2B oligo ant: -1.5

High-throughput results (PubChem)
